How the values were obtained:
A2780 = test: Cytotoxicity against human A2780 cells assessed as growth inhibition after 72 hrs by WST-1 assay; assay type: functional, cell-based; settings: A2780, 72 h
MCF7 = test: Cytotoxicity against human MCF-7 cells assessed as growth inhibition after 72 hrs by WST-1 assay; assay type: functional, cell-based; settings: MCF7, 72 h
[1] = Apparent volume of distribution in NMRI mouse at 50 mg/kg, iv; assay type: ADME, organism-based; design: dose 50 mg/kg, route intravenous; settings: in vivo, read-out: Vz
Summary of the method: (§1)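 Mouse PK after a single i.v. dose. Plasma proteins were precipitated with acetonitrile containing internal standard (3:1 v/v). Samples were analysed by UPLC-MS/MS on a C18 column at 40°C with an acetonitrile–0.05% formic acid gradient, using positive electrospray MRM. Parameters were derived by non-compartmental analysis.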

[2] = Toxicity in ip dosed NMRI mouse assessed as blood cell count administered as bid for 5 days; assay type: organism-based; settings: in vivo
[3] = Tmax in NMRI mouse at 50 mg/kg, iv; assay type: ADME, organism-based; design: dose 50 mg/kg, route intravenous; settings: in vivo; summary of the method: as §1
Mus musculus [4] = test: Toxicity in human A2780 cells xenografted NMRI/nude mouse containing small tumors assessed as effect on body weight at 0.63 to 2.5 mg/kg, ip bid administered for 5 days measured at day 14 relative to vehicle-treated control; assay type: organism-based; design: dose 0.63-2.5 mg/kg, route intraperitoneal; settings: in vivo, 120 h
Mus musculus [5] = test: Toxicity in human A2780 cells xenografted NMRI/nude mouse containing large tumors assessed as effect on body weight at 5 to 10 mg/kg, ip bid administered for 10 days measured during compound administration; settings: in vivo, 240 h
[6] = Half life in NMRI mouse at 50 mg/kg, iv; assay type: ADME, organism-based; design: dose 50 mg/kg, route intravenous; settings: in vivo; summary of the method: as §1
Mus musculus [7] = test: Toxicity in human A2780 cells xenografted NMRI/nude mouse containing large tumors assessed as effect on body weight at 3 mg/kg, ip bid administered for 10 days; settings: in vivo
[8] = Toxicity in ip dosed NMRI mouse assessed as body weight loss administered as bid for 5 days; assay type: organism-based; settings: in vivo
[9] = Cmax in NMRI mouse at 50 mg/kg, iv; assay type: ADME, organism-based; design: dose 50 mg/kg, route intravenous; settings: in vivo; summary of the method: as §1
[10] = biological target: Nicotinamide phosphoribosyltransferase (Homo sapiens, UniProt P43490); test: Inhibition of NAMPT in human HepG2 cells using [14C]-nicotinamide/PRPP as substrate assessed as formation of [14C]-nicotinamide mononucleotide after 1 hr by liquid scintillation counting analysis; assay type: cell-based
[11] = Clearance in NMRI mouse at 50 mg/kg, iv; assay type: ADME, organism-based; design: dose 50 mg/kg, route intravenous; settings: in vivo; summary of the method: as §1
[12] = AUC in NMRI mouse at 50 mg/kg, iv; assay type: ADME, organism-based; design: dose 50 mg/kg, route intravenous; settings: plasma; summary of the method: as §1
Plasma = test: Metabolic stability in mouse plasma assessed as compound hydrolysis; assay type: ADME, cell-free
HCT-116 [13] = test: Cytotoxicity against APO866-resistant human HCT116 cells assessed as growth inhibition after 72 hrs by WST-1 assay; assay type: functional, cell-based; settings: HCT-116, 72 h
HCT-116 [14] = test: Cytotoxicity against human HCT116 cells assessed as growth inhibition after 72 hrs by WST-1 assay; assay type: functional, cell-based; settings: HCT-116, 72 h
HCT-116 [15] = test: Resistance factor, ratio of IC50 for APO866-resistant human HCT116 cells to IC50 for human HCT116 cells; assay type: functional

Nicotinamide phosphoribosyltransferase, sequence (P43490 whole entry): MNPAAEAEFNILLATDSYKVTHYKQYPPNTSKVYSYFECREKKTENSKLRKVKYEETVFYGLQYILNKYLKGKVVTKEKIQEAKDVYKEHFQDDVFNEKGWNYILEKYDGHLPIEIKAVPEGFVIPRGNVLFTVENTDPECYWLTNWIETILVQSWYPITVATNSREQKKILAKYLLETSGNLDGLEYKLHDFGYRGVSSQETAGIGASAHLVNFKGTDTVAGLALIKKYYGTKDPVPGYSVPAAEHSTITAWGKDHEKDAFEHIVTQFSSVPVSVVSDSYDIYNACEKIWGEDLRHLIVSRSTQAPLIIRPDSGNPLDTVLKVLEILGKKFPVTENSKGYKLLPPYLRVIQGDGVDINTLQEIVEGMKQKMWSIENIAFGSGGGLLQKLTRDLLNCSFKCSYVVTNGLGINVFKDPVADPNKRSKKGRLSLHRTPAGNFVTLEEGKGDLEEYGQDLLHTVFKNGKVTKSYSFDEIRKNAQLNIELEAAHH

| SMILES | IC50 (A2780) [nM] | IC50 (MCF7) [nM] | other results |
| --- | --- | --- | --- |
| O=C1C(=O)C(Nc2ccncc2)C1NCCCCCS(=O)(=O)N(OCCN1CCOCC1)C1CCCC1 (stereo not drawn) | 0.38 | 46.3 |  |
| N#C/N=C(\NCCCCCCC(=O)N(OCCN1CCOCC1)C1CCCCC1)Nc1ccccc1 | 98 | 1020 |  |
| O=C(NCCCCCCCS(=O)(=O)N(OCCN1CCOCC1)C1CCCCC1)Nc1ccncc1 | 1.8 | 7.4 |  |
| N#CNC(=Nc1ccncc1)NCCCCCCS(=O)(=O)N(OCCN1CCOCC1)C1CCCCC1 |  |  | Vd [1]: 1.28 L/kg; MTD at 120 h [2]: < 10 mg/kg; Tmax [3]: 4.8 min; Activity (Mus musculus [4]): Non-toxic; Activity (Mus musculus [5]): Toxic; half-life [6]: 10.8 min; Activity (Mus musculus [7]): Non-toxic; MTD at 120 h [8]: < 10 mg/kg; Cmax [9]: 14100 ng/mL; IC50 [10]: 0.3 nM; clearance [11]: 81.8 mL/min/kg; AUC [12]: 10200 ng·h/mL |
| N#CN=C(NCCCCCCOc1ccc(Cl)cc1)Nc1ccncc1 [CHS-828] | 0.56 | 1.6 |  |
| O=C1C(=O)C(Nc2ccncc2)C1NCCCCCCCS(=O)(=O)N(OCCN1CCOCC1)C1CCCCC1 (stereo not drawn) | 0.49 | 8 | IC50 [10]: 3.6 nM |
| O=C(NCCCCCS(=O)(=O)N(OCCN1CCOCC1)C1CCCC1)NCc1cccnc1 | 2.7 | 7 |  |
| N#C/N=C(\NCCCCCCS(=O)(=O)N(CCCN1CCOCC1)C1CCCCC1)Nc1ccncc1 | 0.16 | 0.11 | IC50 [10]: 2.4 nM |
| O=C(NCCCCCCS(=O)(=O)N(CCN1CCOCC1)CC1CCCCC1)NCc1cccnc1 | 0.17 | 0.93 | IC50 [10]: 11.8 nM |
| N#C/N=C(\NCCCCC[C@@H](Cc1ccccc1)C(=O)NOC1CCCCC1)Nc1ccncc1 | 0.32 | 5.3 | Stability (Plasma): Unstable |
| C[C@H](CCCCCN/C(=N\C#N)Nc1ccncc1)C(=O)NOC1CCCCC1 | 3.9 | 38.3 |  |
| O=C1C(=O)C(Nc2ccncc2)C1NCCCCCCS(=O)(=O)N(OCCN1CCOCC1)C1CCCCC1 (stereo not drawn) | 0.49 | 9 | Vd [1]: 1.2 L/kg; IC50 (HCT-116 [13]): > 5 µM; MTD at 120 h [2]: < 10 mg/kg; Tmax [3]: 4.98 min; half-life [6]: 12.6 min; IC50 (HCT-116 [14]): 39 nM; MTD at 120 h [8]: < 10 mg/kg; Cmax [9]: 33500 ng/mL; clearance [11]: 66.6 mL/min/kg; AUC [12]: 12500 ng·h/mL; Ratio IC50 (HCT-116 [15]): 128 |
| O=C1C(=O)C(Nc2ccncc2)C1NCCCCCCS(=O)(=O)N(OCCN1CCOCC1)C1CCC1 (stereo not drawn) | 0.2 | 29.1 |  |
| N#C/N=C(\NCCCCCCS(=O)(=O)N(OCCN1CCOCC1)C1CCCCC1)Nc1cccnc1 | 0.51 | 2.9 |  |
| N#C/N=C(\NCCCCCCC(=O)N(OCCN1CCOCC1)C1CCCCC1)Nc1ccncc1 | 0.1 | 0.42 | IC50 [10]: 0.2 nM |
| N#CNC(=Nc1ccncc1)NCCCCCCC(=O)NOC1CCCCC1 | 35 | 940 | IC50 [10]: 1.1 nM |
| O=C(NCCCCCCS(=O)(=O)N(OCCN1CCOCC1)C1CCCCC1)Nc1ccncc1 | 0.25 | 0.05 | Vd [1]: 4.6 L/kg; IC50 (HCT-116 [13]): > 5 µM; MTD at 120 h [2]: < 10 mg/kg; Tmax [3]: 4.8 min; half-life [6]: 27 min; IC50 (HCT-116 [14]): 5.3 nM; MTD at 120 h [8]: < 10 mg/kg; Cmax [9]: 14800 ng/mL; IC50 [10]: 49 nM; clearance [11]: 118 mL/min/kg; AUC [12]: 7020 ng·h/mL; Ratio IC50 (HCT-116 [15]): 128 |
| O=C1C(=O)C(Nc2ccncc2)C1NCCCCCCS(=O)(=O)N(CCN1CCOCC1)OCC1CCCCC1 (stereo not drawn) | 0.73 | 10.8 |  |
| O=C(NCCCCCS(=O)(=O)N(OCCN1CCOCC1)C1CCCCC1)Nc1ccncc1 | 3.4 | 28 |  |
| N#C/N=C(\NCCCCC[C@H](Cc1ccccc1)C(=O)NOC1CCCCC1)Nc1ccncc1 | 0.22 | 1.7 | Stability (Plasma): Unstable |
| N#C/N=C(\NCCCCCC(=O)N(Cc1ccccc1)OCCN1CCOCC1)Nc1ccncc1 | 0.081 | 0.021 |  |
| O=C(NCCCCCCS(=O)(=O)N(CCCN1CCOCC1)C1CCC1)NCc1cccnc1 | 1.7 | 8.7 |  |
| N#C/N=C(\NCCCCCCCS(=O)(=O)N(OCCN1CCOCC1)C1CCCCC1)Nc1ccncc1 | 0.089 | 0.29 |  |
| O=C(NCCCCCCCS(=O)(=O)N(OCCN1CCOCC1)C1CCCCC1)NCc1cccnc1 | 0.31 | 3.6 |  |
